Values after ≈ are worked out from the molar mass of the structure shown. Active and inactive are the calls of the source. The rule behind the calls is not given here.
Key:
[1] = system: Mycobacterium tuberculosis; assay: Antitubercular activity against Mycobacterium tuberculosis H37Ra at 200 ug/ml after 4 days by microplate alamar blue assay; assay type: functional, organism-based
Summary of the method: (§1)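 M. tuberculosis H37Ra tested in an Alamar Blue microplate assay. Values are given as MIC in µg/mL. The highest level tested was 200 µg/mL.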

[2] = system: Plasmodium falciparum; assay: Antiplasmodial activity against multidrug-resistant Plasmodium falciparum K1 assessed as [3H]hypoxanthine incorporation at 10 ug/ml after 24 hrs by microtiter plate scintillation counting; assay type: functional, organism-based
Summary of the method: (§2)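 K1 multidrug-resistant P. falciparum kept in continuous culture (Trager–Jensen). In vitro activity measured by a microculture radioisotope technique (Desjardins method). The highest level tested was 10 µg/mL.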

[3] = system: Vero; assay: Cytotoxicity against african green monkey Vero cells at 50 ug/ml by sulforhodamine B assay; assay type: cell-based; details: chlorocebus sabaeus
Summary of the method: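 African green monkey kidney fibroblasts (Vero) exposed to test material at 50 µg/mL; cell growth read by a colorimetric method (Skehan and coworkers).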

[4] = system: Mycobacterium tuberculosis; assay: Antitubercular activity against Mycobacterium tuberculosis H37Ra after 4 days by microplate alamar blue assay; assay type: functional; details: 96 h; summary of the method: as §1
[5] = system: Vero; assay: Cytotoxicity against african green monkey Vero cells by sulforhodamine B assay; assay type: cell-based; details: chlorocebus sabaeus
Summary of the method: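 Vero cells were described as African green monkey kidney fibroblasts. Read-out was by the colorimetric method of Skehan and coworkers. Compounds were tested up to 50 µg/mL.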

[6] = system: Plasmodium falciparum; assay: Antiplasmodial activity against multidrug-resistant Plasmodium falciparum K1 assessed as [3H]hypoxanthine incorporation after 24 hrs by microtiter plate scintillation counting; assay type: functional, organism-based; summary of the method: as §2

| SMILES | Activity [1] | Activity [2] | Activity [3] | MIC [4] [µg/mL] | IC50 [5] [µg/mL] | IC50 [6] |
| --- | --- | --- | --- | --- | --- | --- |
| C=C1CC[C@@H]2[C@H](c3c(C)c(O)c4c(c31)C(=O)[C@H](C)C4)C2(C)C [JATROPHOLONE B] | inactive | inactive | Non-toxic |  |  |  |
| NNC(=O)c1ccncc1 [ISONIAZID] |  |  |  | 0.1 (≈ 0.729 µM) |  |  |
| C=C1CC[C@@H]2[C@H](c3c(C)c(O)c4c(c31)C(=O)[C@@](C)(O)C4)C2(C)C | inactive | inactive |  |  | 49.4 (≈ 158 µM) |  |
| Cc1c2ccncc2c(C)c2c1[nH]c1ccccc12 [ELLIPTECINE] |  |  |  |  | 0.7 (≈ 2.84 µM) |  |
| C=C1CC[C@@H]2[C@H](c3c(C)c(O)c4c(c31)C(=O)[C@@H](C)C4)C2(C)C [JATROPHOLONE A] | inactive |  | Non-toxic |  |  | 5.4 µg/mL |
| C=C1CC[C@@H]2[C@H](c3c(C)c(O)c4c(c31)C(=O)[C@](C)(O)C4)C2(C)C | inactive |  | Non-toxic |  |  | 4.1 µg/mL |
| C[C@H]1[C@@H](O)O[C@@H]2O[C@@]3(C)CC[C@H]4[C@H](C)CC[C@@H]1[C@@]24OO3 [ARTENIMOL] |  |  |  |  |  | 4 nM |
| NC[C@H]1O[C@H](O[C@H]2[C@H](O)[C@@H](O[C@H]3O[C@H](CO)[C@@H](O)[C@H](N)[C@H]3O)[C@H](N)C[C@@H]2N)[C@H](O)[C@@H](O)[C@@H]1O [KANAMYCIN] |  |  |  | 2.5 (≈ 5.16 µM) |  |  |
| C=C(C)[C@@H]1CC[C@]23CO[C@@]4(OO2)C2=C(C(=O)C(C)=C[C@@H]1[C@@H]23)[C@H](O)[C@H]4C [CANIOJANE] |  |  |  | 25 (≈ 72.6 µM) | 12.9 (≈ 37.5 µM) | 3.3 µg/mL |
